ChEMBL document CHEMBL5329183, “Naphthylthiazoles: a class of broad-spectrum antifungals” (RSC Med Chem, 2023)
Converted amounts (≈) assume the structure as drawn.

How the values were obtained:
[Candida] auris [1] = Antifungal activity against Candida auris 382 assessed as inhibition of fungal growth incubated for 24 hrs by broth microdilution method; assay type: functional; conditions: Candidozyma auris
In short: (§1)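 Clinical isolate; CLSI broth microdilution over a range of concentrations (media listed: RPMI 1640, MOPS, YPD). MIC taken as lowest concentration giving 50% growth inhibition after 24 h at 35 °C.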

Lactobacillus gasseri = test: Antibacterial activity against Lactobacillus gasseri HM400 assessed as inhibition of bacterial growth; assay type: toxicity, organism-based
Candida parapsilosis = test: Antifungal activity against Candida parapsilosis CAB 502638 assessed as inhibition of fungal growth incubated for 24 hrs by broth microdilution method; assay type: functional; conditions: Lodderomyces parapsilosis
In short: (§2)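 Broth microdilution per CLSI guidelines against clinical isolates, incubated at 35 °C for 24 h (Candida, Aspergillus) or 48 h (Cryptococcus). MIC was the lowest concentration giving 50% growth inhibition.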

[2] = Selectivity ratio of CC50 for cytotoxicity against African green monkey Vero cells to MIC for antifungal activity against Cryptococcus neoformans NR 48767; assay type: toxicity, cell-based
[3] = Selectivity ratio of CC50 for cytotoxicity against human Caco-2 cells to MIC for antifungal activity against Cryptococcus gattii NR 43209; assay type: toxicity, cell-based
[4] = Selectivity ratio of CC50 for cytotoxicity against African green monkey Vero cells to MIC for antifungal activity against Cryptococcus gattii NR 43209; assay type: toxicity, cell-based
[5] = Selectivity ratio of CC50 for cytotoxicity against African green monkey Vero cells to MIC for antifungal activity against Cryptococcus gattii NR 43210; assay type: toxicity, cell-based
Cryptococcus neoformans [6] = test: Antifungal activity against Cryptococcus neoformans NR 48770 assessed as inhibition of fungal growth incubated for 48 hrs by broth microdilution method; assay type: functional
In short: (§3)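 Clinical isolate; CLSI broth microdilution over a range of concentrations (media listed: RPMI 1640, MOPS, YPD). MIC read as lowest concentration inhibiting growth by 50% after 48 h incubation at 35 °C.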

Caco-2 = test: Cytotoxicity against human Caco-2 cells assessed as inhibition of cell viability at 128 ug/ml incubated for 2 hrs by MTS assay; assay type: toxicity, cell-based; conditions: caco-2, 2 h, dose 128 µg/ml
In short: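 Caco-2 cells were grown in DMEM with 10% FBS, 1× nonessential amino acids and penicillin–streptomycin, then treated with 32, 64 and 128 μg mL−1 for 2 h at 37 °C, 5% CO2, in triplicate. MTS was added for 3 h and OD490 read. Viability was expressed as % of DMSO control (mean ± SD).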

[Candida] auris [7] = Antifungal activity against Candida auris 383 assessed as inhibition of fungal growth incubated for 24 hrs by broth microdilution method; assay type: functional; conditions: Candidozyma auris; in short: as §1
Candida albicans [8] = test: Antifungal activity against Candida albicans NR 29448 assessed as inhibition of fungal growth incubated for 24 hrs by broth microdilution method; assay type: functional; in short: as §1
[9] = Antifungal activity against Cryptococcus gattii NR 43209 assessed as inhibition of fungal growth incubated for 48 hrs by broth microdilution method; assay type: functional, Cryptococcus gattii VGI; in short: as §2
[10] = Antifungal activity against Cryptococcus gattii NR 43210 assessed as inhibition of fungal growth incubated for 48 hrs by broth microdilution method; assay type: functional, Cryptococcus gattii VGI; in short: as §2
Pichia kudriavzevii [11] = test: Antifungal activity against Candida krusei ATCC 34135 assessed as inhibition of fungal growth incubated for 24 hrs by broth microdilution method; assay type: functional; in short: as §2
[12] = Selectivity ratio of CC50 for cytotoxicity against human Caco-2 cells to MIC for antifungal activity against Cryptococcus neoformans NR 41299; assay type: toxicity, cell-based
[13] = Antifungal activity against Cryptococcus gattii NR 43214 assessed as inhibition of fungal growth incubated for 48 hrs by broth microdilution method; assay type: functional, Cryptococcus gattii VGI; in short: as §2
Cryptococcus neoformans [14] = test: Antifungal activity against Cryptococcus neoformans NR 41300 assessed as inhibition of fungal growth incubated for 48 hrs by broth microdilution method; assay type: functional; in short: as §3
Clostridioides difficile = test: Antibacterial activity against Clostridium difficile ATCC BAA1870 assessed as inhibition of bacterial growth; assay type: functional
[15] = Selectivity ratio of CC50 for cytotoxicity against human Caco-2 cells to MIC for antifungal activity against Cryptococcus gattii NR 43216; assay type: toxicity, cell-based
Cryptococcus neoformans [16] = test: Anti-cryptococcal activity against Cryptococcus neoformans NR 41300 infected in mouse J774 cells assessed as log reduction of intracellular fungal colony forming unit at 4 ug/ml measured after 24 hrs; assay type: functional; conditions: dose 4 µg/ml
In short: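 C. neoformans NR-41300 was grown 48 h in YPD, washed, and used to infect J774 macrophages at MOI ~100:1 for 1 h, followed by PBS washes. Compounds at 4 μg mL−1 (triplicate) were applied for 22 h at 37 °C, 5% CO2. Extracellular yeast were killed with amphotericin B 1 μg mL−1 for 1 h. Cells were lysed in 0.1% Triton X-100 and plated on YPD agar for 48 h at 37 °C; readout log10 CFU mL−1.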

[17] = Selectivity ratio of CC50 for cytotoxicity against African green monkey Vero cells to MIC for antifungal activity against Cryptococcus neoformans NR 41300; assay type: toxicity, cell-based
Escherichia coli = test: Antibacterial activity against Escherichia coli JW55031 harboring tolC mutant assessed as inhibition of bacterial growth; assay type: functional
Cryptococcus neoformans [18] = test: Antibiofilm activity against Cryptococcus neoformans NR 41300 assessed as inhibition of biofilm formation at 0.5xMIC measured after 48 hrs by crystal violet staining based analysis; assay type: functional
In short: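 Overnight C. neoformans was washed twice in PBS and adjusted to 105 cells per mL in RPMI. Cells were exposed to compound at 0.5 × MIC for 48 h at 35 °C. Biofilm was rinsed, dried, stained with 0.1% crystal violet, and the dye extracted with glacial acetic acid; OD595 readout.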

Pichia kudriavzevii [19] = test: Antifungal activity against Candida krusei CAB 396420 assessed as inhibition of fungal growth incubated for 24 hrs by broth microdilution method; assay type: functional; in short: as §2
Aspergillus fumigatus = test: Antifungal activity against Aspergillus fumigatus NR 35304 assessed as inhibition of fungal growth incubated for 24 hrs by broth microdilution method; assay type: functional; in short: as §2
[20] = Selectivity ratio of CC50 for cytotoxicity against human Caco-2 cells to MIC for antifungal activity against Cryptococcus neoformans NR 48767; assay type: toxicity, cell-based
[21] = Antibacterial activity against Lactobacillus casei HM334 assessed as inhibition of bacterial growth; assay type: toxicity; conditions: lacticaseibacillus casei
Candida albicans [22] = test: Antifungal activity against wild type Candida albicans SC5314 assessed as inhibition of fungal growth; assay type: functional
[23] = Selectivity ratio of CC50 for cytotoxicity against human Caco-2 cells to MIC for antifungal activity against Cryptococcus neoformans NR 41300; assay type: toxicity, cell-based
Cryptococcus neoformans [24] = test: Antifungal activity against Cryptococcus neoformans NR 48767 assessed as inhibition of fungal growth incubated for 48 hrs by broth microdilution method; assay type: functional; in short: as §3
Cryptococcus neoformans [25] = test: Antifungal activity against Cryptococcus neoformans NR 41299 assessed as inhibition of fungal growth incubated for 48 hrs by broth microdilution method; assay type: functional; in short: as §3
Nakaseomyces glabratus = test: Antifungal activity against Candida glabrata ATCC MYA2950 assessed as inhibition of fungal growth incubated for 24 hrs by broth microdilution method; assay type: functional; in short: as §1
[26] = Antifungal activity against Cryptococcus gattii NR 43216 assessed as inhibition of fungal growth incubated for 48 hrs by broth microdilution method; assay type: functional, Cryptococcus gattii VGI; in short: as §2
[27] = Selectivity ratio of CC50 for cytotoxicity against African green monkey Vero cells to MIC for antifungal activity against Cryptococcus neoformans NR 41298; assay type: toxicity, cell-based
Cryptococcus neoformans [28] = test: Antifungal activity against Cryptococcus neoformans NR 48771 assessed as inhibition of fungal growth incubated for 48 hrs by broth microdilution method; assay type: functional; in short: as §3

SMILES | MIC ([Candida] auris [1]) [µg/mL] | MIC (Lactobacillus gasseri) [µg/mL] | MIC (Candida parapsilosis) [µg/mL] | selectivity ratio [2] | selectivity ratio [3] | selectivity ratio [4] | selectivity ratio [5] | MIC (Cryptococcus neoformans [6]) [µg/mL] | Activity (Caco-2) | MIC ([Candida] auris [7]) [µg/mL] | MIC (Candida albicans [8]) [µg/mL] | MIC [9] [µg/mL] | MIC [10] [µg/mL] | MIC (Pichia kudriavzevii [11]) [µg/mL] | selectivity ratio [12] | MIC [13] [µg/mL] | MIC (Cryptococcus neoformans [14]) [µg/mL] | MIC (Clostridioides difficile) [µg/mL] | selectivity ratio [15] | Activity (Cryptococcus neoformans [16]) [log10CFU/ml] | other results
Cc1nc(-c2ccc3ccccc3c2)sc1-c1nnc(N[C@@H]2CCCC[C@H]2N)o1 (relative stereo) | 2 (≈ 4.93 µM) | > 128 | 1 (≈ 2.47 µM) | 64 | 64 | 64 | 64 | 1 (≈ 2.47 µM) | Non-Toxic | 1 (≈ 2.47 µM) | 4 (≈ 9.86 µM) | 1 (≈ 2.47 µM) | 1 (≈ 2.47 µM) | 1 (≈ 2.47 µM) | 64 | 1 (≈ 2.47 µM) | 1 (≈ 2.47 µM) | 32 (≈ 78.9 µM) | 64 | 0.66 | selectivity ratio [17]: 64; MIC (Escherichia coli): > 64 µg/mL; growth inhibition (GI) (Cryptococcus neoformans [18]): ~56%; MIC (Pichia kudriavzevii [19]): 1 µg/mL (≈ 2.47 µM); MIC (Aspergillus fumigatus): 4 µg/mL (≈ 9.86 µM); selectivity ratio [20]: 64; MIC [21]: > 128 µg/mL; MIC (Candida albicans [22]): 1 µg/mL (≈ 2.47 µM); selectivity ratio [23]: 64; MIC (Cryptococcus neoformans [24]): 2 µg/mL (≈ 4.93 µM); MIC (Cryptococcus neoformans [25]): 1 µg/mL (≈ 2.47 µM); MIC (Nakaseomyces glabratus): 1 µg/mL (≈ 2.47 µM); MIC [26]: 2 µg/mL (≈ 4.93 µM); selectivity ratio [27]: 64; MIC (Cryptococcus neoformans [28]): 1 µg/mL (≈ 2.47 µM)
Cc1nc(-c2ccc3ccccc3c2)sc1-c1nnc(N[C@@H]2CCCC[C@@H]2N)o1 (relative stereo) | 2 (≈ 4.93 µM) | > 128 | 1 (≈ 2.47 µM) | 64 | 64 | 64 | 64 | 1 (≈ 2.47 µM) | Non-Toxic | 1 (≈ 2.47 µM) | 4 (≈ 9.86 µM) | 1 (≈ 2.47 µM) | 1 (≈ 2.47 µM) | 1 (≈ 2.47 µM) | 64 | 2 (≈ 4.93 µM) | 1 (≈ 2.47 µM) | 64 (≈ 158 µM) | 64 | 1.04 | selectivity ratio [17]: 64; MIC (Escherichia coli): > 64 µg/mL; growth inhibition (GI) (Cryptococcus neoformans [18]): ~53%; MIC (Pichia kudriavzevii [19]): 1 µg/mL (≈ 2.47 µM); MIC (Aspergillus fumigatus): 4 µg/mL (≈ 9.86 µM); selectivity ratio [20]: 64; MIC [21]: 128 µg/mL (≈ 316 µM); MIC (Candida albicans [22]): 1 µg/mL (≈ 2.47 µM); selectivity ratio [23]: 64; MIC (Cryptococcus neoformans [24]): 2 µg/mL (≈ 4.93 µM); MIC (Cryptococcus neoformans [25]): 2 µg/mL (≈ 4.93 µM); MIC (Nakaseomyces glabratus): 0.5 µg/mL (≈ 1.23 µM); MIC [26]: 2 µg/mL (≈ 4.93 µM); selectivity ratio [27]: 64; MIC (Cryptococcus neoformans [28]): 2 µg/mL (≈ 4.93 µM)
